# Screens from PubChem BioAssay.
# This is a sample that favours compounds with a hit; in the whole collection about 2.8% have one here.
# SIRT5 block: inhibitors of human sirtuin-5 desuccinylase; 330,000 tested, 1.1% active; Q9NXA8; inhibition, % at 15 µM; AID 652115; Purified SirT5, succinyl-peptide AMC, trypsin-coupled fluorescence; in the data active = inhibition above about 15%; inconclusive = no clear call, values can overlap the other calls
# DENV2 CPE: protects cells from dengue virus 2 cytopathic effect; DENV2-infected cells, cytopathic effect rescue, plate reader; CPE inhibition, % at 9.99 µM; 350,000 tested, 1.7% active; AID 651640; in the data active = CPE inhibition above about 20%, passing the limit was not always enough; inconclusive = no clear call, values can overlap the other calls; tested in BHK-21 cells;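 also: 0% = median of neutral control wells and 100% = median of positive control wells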
# E-sel inducer: induces E-selectin expression in human endothelial cells; P16581; HUVEC E-selectin immunofluorescence imaging; normalized: neutral wells 0, TNF-alpha wells 100; activation, % at 7.58 µM; 260,000 tested, 0.37% active;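 active = mean E-selectin-positive cell signal at least 10% of the positive control, reached in at least 60% of replicates, without over 20% cell loss; inconclusive = no rule given, readout overlaps actives, possibly toxicity-flagged; inactive = the rest, including those meeting only one limit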
# Target sequence (P16581 whole entry, looked up): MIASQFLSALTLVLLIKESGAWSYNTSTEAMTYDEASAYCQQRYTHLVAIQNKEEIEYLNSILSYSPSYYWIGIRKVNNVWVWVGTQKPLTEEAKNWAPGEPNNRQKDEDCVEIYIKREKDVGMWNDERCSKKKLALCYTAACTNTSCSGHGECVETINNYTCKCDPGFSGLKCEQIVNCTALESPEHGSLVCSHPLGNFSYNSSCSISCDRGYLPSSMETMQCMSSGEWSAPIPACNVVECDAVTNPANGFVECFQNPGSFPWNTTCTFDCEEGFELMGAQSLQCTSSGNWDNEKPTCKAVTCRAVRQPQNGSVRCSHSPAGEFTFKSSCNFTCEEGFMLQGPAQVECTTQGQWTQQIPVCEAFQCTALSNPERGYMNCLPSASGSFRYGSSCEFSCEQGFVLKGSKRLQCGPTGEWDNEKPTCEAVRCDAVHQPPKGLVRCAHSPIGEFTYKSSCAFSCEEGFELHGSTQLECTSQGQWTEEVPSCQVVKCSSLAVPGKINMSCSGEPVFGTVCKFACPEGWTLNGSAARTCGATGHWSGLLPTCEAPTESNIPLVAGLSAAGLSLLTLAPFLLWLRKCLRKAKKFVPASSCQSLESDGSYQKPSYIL
#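 Assay system: HUVEC primary endothelial cells. Input: 3,000 HUVEC seeded per well. Doses: one compound dose added by pin transfer. Read-out basis: % PE-positive cells. Benchmarks: TNF-alpha high, DMSO low. Detection: immunofluorescence imaging. Buffer or medium: EGM-2, gelatin.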
# * = called active by the depositor; u = inconclusive; x = not tested or not shown; ! = not confirmed by another sample.
SMILES,SIRT5 block,DENV2 CPE,E-sel inducer
CCCC(=O)Nc1ccc2c(c1)C(=O)N(C)[C@H]1CC[C@H](CC(=O)NCc3ccccc3Cl)O[C@H]1CO2,-2,-7,0
COc1ccc(-c2cc(C(=O)NCCCN3CCCC3=O)c3ccccc3n2)cc1,-9,58*,0
C[C@@H]1CN([C@@H](C)CO)C(=O)Cc2cc(NS(=O)(=O)c3ccc(F)cc3)ccc2O[C@@H]1CN(C)Cc1ccc(C(=O)O)cc1,3,30*,0
COc1ccc(S(=O)(=O)Nc2ccc3c(c2)CC(=O)N([C@@H](C)CO)C[C@@H](C)[C@H](CN(C)CC2CCCCC2)O3)cc1,24*,-3,-1
Cc1ccc(/C=C2\SC(N3CCCC3)=NC2=O)cc1,1,1,0
CCN(CC)c1ccc2nc3c4ccccc4c(=O)cc-3oc2c1,-4,0,203*
Cc1ccc(S(=O)(=O)Nc2ccc3c(c2)C(=O)N([C@@H](C)CO)C[C@H](C)[C@H](CN(C)S(=O)(=O)c2c(C)noc2C)OCCCC[C@@H](C)O3)cc1,10,-5,x
O=C(NC1CC1)c1cc(Cl)nc2ccccc12,3,0,0
O=C(NCC1CCCCC1)[C@H]1[C@H](CO)[C@H]2Cn3c(ccc(C4=CCCCC4)c3=O)[C@@H]1N2,-24,-4,0
OC[C@H]1[C@@H](c2ccc(-c3cccc(F)c3)cc2)[C@H]2CN(CCC(F)(F)F)CCCCN21,24*,13,-1
C[C@H](CO)N1C[C@H](C)[C@H](CN(C)Cc2cccnc2)Oc2ncc(C#CC3(O)CCCC3)cc2C1=O,1,7,1
CO[C@H]1CN(C)C(=O)c2cc(NC(C)=O)ccc2OC[C@@H](C)N(C(=O)C2CC2)C[C@H]1C,-3,-10,0
CC(Oc1ccc2c(-c3ccccc3)cc(=O)oc2c1)C(=O)N[C@H](Cc1c[nH]c2ccccc12)C(=O)O (stereo partly specified),5,-11,x
COc1ccccc1CNC(=O)C[C@@H]1C[C@H]2c3cc(NC(=O)Nc4ccccc4F)ccc3O[C@H]2[C@H](CO)O1,-1,-3,0
C[C@@H]1CN([C@@H](C)CO)C(=O)Cc2cc(NC(=O)NC3CCCCC3)ccc2O[C@H]1CN(C)C(=O)Nc1ccc2c(c1)OCO2,-1,-4,28*
COc1ccc(NC(=O)N(C)C[C@@H]2Oc3ccc(NC(=O)Cc4cn(C)c5ccccc45)cc3CC(=O)N([C@@H](C)CO)C[C@@H]2C)cc1,0,-5,-1
C[C@H](CO)N1C[C@H](C)[C@@H](CN(C)CC2CC2)Oc2ccc(NS(C)(=O)=O)cc2CC1=O,-5,-8,0
CC1CCN(CCCCOc2ccc([N+](=O)[O-])cc2)CC1,0,18,-1
C[C@H]1CN([C@@H](C)CO)C(=O)c2cc(C#CCc3ccccc3)cnc2O[C@H]1CN(C)Cc1ccccc1,11,7,0
COCC(=O)Nc1ccc2c(c1)OC[C@H](C)N(C(=O)NC(C)C)C[C@H](C)[C@@H](OC)CN(C)C2=O,-1,5,0
O=C(Cn1cnc2c(NCc3ccccc3)ncnc21)NCC1CCCO1 (stereo unspecified),-2,75*,-1
O=C(C[C@@H]1C=C[C@H](NC(=O)c2cccc(F)c2)[C@H](CO)O1)NCc1ccccc1,-2,2,0
Cc1ccc(S(=O)(=O)N(C)C[C@@H]2OCCCC[C@H](C)Oc3ccc(NS(=O)(=O)c4ccc(Cl)cc4)cc3C(=O)N([C@H](C)CO)C[C@@H]2C)cc1,19*,2,0
C[C@@H]1CN([C@@H](C)CO)C(=O)Cc2cc(NC(=O)Cc3cn(C)c4ccccc34)ccc2O[C@H]1CN(C)C(=O)Nc1ccc2c(c1)OCO2,2,-3,3
C=CCNc1nc(NCc2ccc(NC(C)=O)cc2)c2sc(-c3ccccc3)cc2n1,-4,6,1
SMILES,SIRT5 block,DENV2 CPE,E-sel inducer
Cc1noc(C)c1S(=O)(=O)Nc1ccc2c(c1)C(=O)N([C@H](C)CO)C[C@H](C)[C@H](CN(C)CC1CC1)OCCCC[C@H](C)O2,x,-2,0
O=C(Cc1ccncc1)NCC[C@H]1CC[C@H](NC(=O)C2CCOCC2)[C@@H](CO)O1,-4,5,0
C[C@@H]1CN([C@@H](C)CO)C(=O)c2cc(NC(=O)CCC(F)(F)F)ccc2O[C@@H](C)CCCCO[C@H]1CN(C)C(=O)Cc1ccccc1,x,5,x
COc1ccc(NC(=O)N(C)C[C@H]2Oc3ccc(NC(=O)Nc4ccc5c(c4)OCO5)cc3CC(=O)N([C@@H](C)CO)C[C@H]2C)cc1,x,16,-3
Cc1ccc(S(=O)(=O)Nc2ccc3c(c2)CC(=O)N([C@H](C)CO)C[C@@H](C)[C@@H](CN(C)Cc2ccc(C(F)(F)F)cc2)O3)cc1,x,x,1
Cn1cccc1C(=O)c1cccc([N+](=O)[O-])c1,17*,1,0
COc1ccc(S(=O)(=O)Nc2ccc3c(c2)C(=O)N([C@H](C)CO)C[C@H](C)[C@H](CN(C)S(=O)(=O)c2ccc(Cl)cc2)OCCCC[C@@H](C)O3)cc1,10,-16,0
COc1ccc(C(C)(O)c2nc(-c3ccccc3C)cs2)cc1 (stereo unspecified),-2,8,-1
C[C@@H]1CN([C@@H](C)CO)C(=O)Cc2cc(NS(=O)(=O)c3ccc(Cl)cc3)ccc2O[C@@H]1CN(C)Cc1ccc(C(F)(F)F)cc1,-6,u,0
Cc1ccc(S(=O)(=O)Nc2ccc3c(c2)CC(=O)N([C@@H](C)CO)C[C@@H](C)[C@H](CN(C)Cc2ccncc2)O3)cc1,-4,37*,1
O=C(Nc1ccc(O)cc1)c1ccc2c(c1)C(=O)N(Cc1ccccc1)C2=O,-3,-8,0
Cn1c(N)c(C(=O)N/N=C/c2ccccc2)sc1=S,1,-6,1
Cc1ccc(S(=O)(=O)N(C)C[C@H]2OCCCC[C@@H](C)Oc3ccc(NS(=O)(=O)c4c(C)noc4C)cc3C(=O)N([C@@H](C)CO)C[C@@H]2C)cc1,17*,29*,x
C[C@H](CO)N1C[C@H](C)[C@H](CN(C)C(=O)Nc2ccccc2)Oc2ccc(NC(=O)Nc3ccc(C(F)(F)F)cc3)cc2C1=O,3,7,-1
COc1ccccc1NC(=O)N1CC[C@H]2[C@@H]1c1cc(C#Cc3ccc(F)cc3)ccc1N(C)[C@H]2CO,11,34*,0
CNC[C@H]1Oc2c(NC(=O)c3ccncc3)cccc2C(=O)N([C@@H](C)CO)C[C@H]1C,-2,38*,0
COCc1cn(CC[C@H]2CC[C@H](NC(=O)Nc3ccc(OC)cc3)[C@H](CO)O2)nn1,0,u,-2
CCCCN(CC)CCCNC(=O)CC1Oc2ccccc2NC1=O (stereo unspecified),17*,-1,x
C[C@@H]1CN([C@@H](C)CO)S(=O)(=O)c2ccc(C#CC3(O)CCCC3)cc2O[C@@H]1CN(C)C,-5,-6,0
Cc1ccc(S(=O)(=O)Nc2ccc(O)c3cccnc23)cc1,-2,0,x
